Calls of active or inactive are those of the source. No cut-off for these calls is given here.
Assays:
[1] = Retention time of the compound measured over 30 mins at flow rate of 1 mL/min by HPLC; type: physicochemical; settings: 0.5 h
Procedure, shortened: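 Reversed-phase analytical HPLC or LC−MS on a SymmetryShield RP18 column (5 μm, 4.6 × 150 mm). Gradient 10−60% B over 30 min at 1 mL/min; A = 0.1% TFA in water, B = 0.1% TFA in acetonitrile.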

[2] = test system: HEK293; test: Selectivity ratio of IC50 for rat Nav1.2 expressed in HEK-293 cells to IC50 for human Nav1.7 expressed in HEK-293 cells; type: cell-based
[3] = target: T1, Sodium channel protein type 9 subunit alpha (Homo sapiens, UniProt Q15858); test: Inhibition of human Nav1.7 expressed in HEK-293 cells assessed as time for channel-mediated current inhibition at 2 nM by time-course experiment; type: cell-based; settings: HEK293
Procedure, shortened: (§1)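 HEK-293 cells on poly-D-lysine-coated dishes in DMEM at 37 °C, 5% CO2; recorded 12−48 h after plating. Whole-cell voltage-clamp sodium currents under continuous perfusion with extracellular solution. Compounds applied via a gravity-driven superfusion pipette array with its outlet about 100 μm from the cell.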
Target sequence in this assay (Q15858 whole entry, looked up, the tested form may be a part): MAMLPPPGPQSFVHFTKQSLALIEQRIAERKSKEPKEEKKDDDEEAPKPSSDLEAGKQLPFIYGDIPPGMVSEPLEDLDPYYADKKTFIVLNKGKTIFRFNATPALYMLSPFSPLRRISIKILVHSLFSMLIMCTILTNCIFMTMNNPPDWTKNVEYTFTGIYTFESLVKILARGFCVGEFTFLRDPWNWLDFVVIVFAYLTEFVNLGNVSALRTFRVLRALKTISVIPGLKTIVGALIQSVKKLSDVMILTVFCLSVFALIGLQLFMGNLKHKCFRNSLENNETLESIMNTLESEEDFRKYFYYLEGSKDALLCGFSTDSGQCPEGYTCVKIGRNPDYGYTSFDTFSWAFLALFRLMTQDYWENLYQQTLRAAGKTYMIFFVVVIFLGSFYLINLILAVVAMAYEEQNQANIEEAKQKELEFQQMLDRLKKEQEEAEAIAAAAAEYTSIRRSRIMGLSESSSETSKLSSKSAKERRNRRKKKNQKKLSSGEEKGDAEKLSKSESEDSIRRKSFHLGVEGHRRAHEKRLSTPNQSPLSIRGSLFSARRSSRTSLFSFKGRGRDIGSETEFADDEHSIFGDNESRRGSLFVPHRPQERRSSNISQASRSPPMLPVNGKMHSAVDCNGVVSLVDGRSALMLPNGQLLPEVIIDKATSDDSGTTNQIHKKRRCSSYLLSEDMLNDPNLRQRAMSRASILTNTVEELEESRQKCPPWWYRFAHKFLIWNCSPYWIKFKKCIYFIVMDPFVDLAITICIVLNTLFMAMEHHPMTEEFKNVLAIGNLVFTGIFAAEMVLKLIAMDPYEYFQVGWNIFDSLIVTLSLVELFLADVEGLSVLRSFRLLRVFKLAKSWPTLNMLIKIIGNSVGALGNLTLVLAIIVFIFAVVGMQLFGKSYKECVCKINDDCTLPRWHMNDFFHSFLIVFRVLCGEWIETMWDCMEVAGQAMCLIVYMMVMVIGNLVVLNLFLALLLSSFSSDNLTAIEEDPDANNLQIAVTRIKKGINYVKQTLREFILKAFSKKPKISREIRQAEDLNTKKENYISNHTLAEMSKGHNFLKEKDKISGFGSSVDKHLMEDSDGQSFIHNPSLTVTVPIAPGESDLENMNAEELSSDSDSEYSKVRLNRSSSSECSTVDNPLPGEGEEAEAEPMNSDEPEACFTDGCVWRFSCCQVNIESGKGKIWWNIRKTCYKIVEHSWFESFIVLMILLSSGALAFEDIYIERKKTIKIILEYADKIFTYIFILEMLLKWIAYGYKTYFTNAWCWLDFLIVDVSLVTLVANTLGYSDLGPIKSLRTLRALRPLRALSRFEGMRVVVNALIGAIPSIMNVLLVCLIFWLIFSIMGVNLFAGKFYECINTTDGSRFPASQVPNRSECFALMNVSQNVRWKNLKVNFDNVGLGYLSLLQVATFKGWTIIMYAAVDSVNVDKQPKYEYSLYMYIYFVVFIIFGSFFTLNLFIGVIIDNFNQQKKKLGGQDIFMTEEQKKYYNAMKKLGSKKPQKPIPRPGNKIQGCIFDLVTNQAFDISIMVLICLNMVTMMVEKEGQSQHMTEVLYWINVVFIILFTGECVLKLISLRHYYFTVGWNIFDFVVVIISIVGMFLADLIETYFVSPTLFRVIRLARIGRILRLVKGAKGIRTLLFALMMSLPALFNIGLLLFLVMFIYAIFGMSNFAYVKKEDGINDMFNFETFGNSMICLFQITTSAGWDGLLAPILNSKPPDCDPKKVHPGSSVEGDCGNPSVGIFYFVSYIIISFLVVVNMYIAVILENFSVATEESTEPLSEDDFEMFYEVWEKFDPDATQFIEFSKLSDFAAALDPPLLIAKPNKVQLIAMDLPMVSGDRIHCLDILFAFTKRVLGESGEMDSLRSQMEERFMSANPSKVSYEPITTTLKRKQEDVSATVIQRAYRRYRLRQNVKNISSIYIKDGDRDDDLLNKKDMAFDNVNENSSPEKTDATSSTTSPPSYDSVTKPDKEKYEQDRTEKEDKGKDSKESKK

[4] = Retention time of the compound measured over 15 mins at flow rate of 1 mL/min by HPLC
[5] = Retention time of the compound measured over 6 mins at flow rate of 0.5 mL/min by HPLC; type: physicochemical; settings: 0.1 h
[6] = target: T1, Sodium channel protein type 9 subunit alpha; test: Inhibition of human Nav1.7 expressed in HEK-293 cells at -130 to -110 mV holding potential by whole-cell voltage clamp analysis; type: cell-based, HEK293
Target sequence in this assay (Q15858 whole entry, the tested form may be a part): as the sequence (Q15858 whole entry, looked up, the tested form may be a part) above

[7] = target: T1, Sodium channel protein type 9 subunit alpha; test: Inhibition of human Nav1.7 expressed in HEK-293 cells assessed as inhibition of channel-mediated current at 1 nM by time-course experiment; type: cell-based; settings: HEK293; procedure, shortened: as §1
Target sequence in this assay (Q15858 whole entry, looked up, the tested form may be a part): as above

[8] = target: T1, Sodium channel protein type 9 subunit alpha; test: Inhibition of human Nav1.7 expressed in HEK-293 cells assessed as inhibition of channel-mediated current at 1 nM followed by wash-out and compound treatment at 0.1 nM by time-course experiment relative to initial peak amplitude; type: cell-based; settings: HEK293; procedure, shortened: as §1
Target sequence in this assay (Q15858 whole entry, looked up, the tested form may be a part): as above

## CSCC[C@@H]1NC(=O)CNC(=O)[C@H](CCC(=O)O)NC(=O)[C@@H]2CSSC[C@H](NC(=O)[C@@H](N)Cc3ccc(O)cc3)C(=O)N[C@@H](CCC(N)=O)C(=O)N[C@@H](CCCCN)C(=O)N[C@@H](Cc3c[nH]c4ccccc34)C(=O)N[C@@H](CCSC)C(=O)N[C@@H](Cc3c[nH]c4ccccc34)C(=O)N[C@@H]([C@@H](C)O)C(=O)N[C@H]3CSSC[C@H](NC(=O)[C@H](C(C)C)NC1=O)C(=O)N[C@@H](CCCNC(=N)N)C(=O)N[C@@H](CC(C)C)C(=O)N[C@@H](Cc1c[nH]c4ccccc14)C(=O)N[C@H](C(=O)N[C@@H](CCCCN)C(=O)N[C@@H](CCCCN)C(=O)N[C@@H](CCCCN)C(=O)N[C@@H](CC(C)C)C(=O)N[C@@H](Cc1c[nH]c4ccccc14)C(=O)O)CSSC[C@H](NC(=O)[C@H](CCCCN)NC(=O)[C@H](CCCNC(=N)N)NC(=O)[C@H](C)NC(=O)[C@H](CO)NC(=O)[C@H](CC(=O)O)NC3=O)C(=O)N2
[1]
  Retention_time: 14.54 min
[2]
  Ratio IC50: 40
[3]
  TIME: 0.0606 h
[4]
  Retention_time: 9.29 min

## CNC(=O)[C@H](Cc1c[nH]c2ccccc12)NC(=O)[C@H](CC(C)C)NC(=O)[C@H](CCCCN)NC(=O)[C@H](CCCCN)NC(=O)[C@H](CCCCN)NC(=O)[C@@H]1CSSC[C@@H]2NC(=O)[C@H](CCCCN)NC(=O)[C@H](CCCNC(=N)N)NC(=O)[C@H](CCC(=O)O)NC(=O)[C@H](CO)NC(=O)[C@H](CC(=O)O)NC(=O)[C@@H]3CSSC[C@H](NC(=O)[C@H](C(C)C)NC(=O)[C@H](CCSC)NC(=O)CNC(=O)[C@H](CCC(=O)O)NC(=O)[C@H](CSSC[C@H](NC(=O)[C@@H](N)Cc4ccc(O)cc4)C(=O)N[C@@H](CCC(N)=O)C(=O)N[C@@H](CCCCN)C(=O)N[C@@H](Cc4c[nH]c5ccccc45)C(=O)N[C@@H](CCSC)C(=O)N[C@@H](Cc4c[nH]c5ccccc45)C(=O)N[C@@H]([C@@H](C)O)C(=O)N3)NC2=O)C(=O)N[C@@H](CCCNC(=N)N)C(=O)N[C@@H](CC(C)C)C(=O)N[C@@H](Cc2c[nH]c3ccccc23)C(=O)N1
[1]
  Retention_time: 12.44 min
[5]
  Retention_time: 2.52 min
[6]
  IC50: 0.042 nM
[2]
  Ratio IC50: 83
[7]
  inhibition: Active
[8]
  inhibition: 80%

## CSCC[C@@H]1NC(=O)CNC(=O)[C@H](CCC(=O)O)NC(=O)[C@@H]2CSSC[C@H](NC(=O)[C@@H](N)Cc3ccc(O)cc3)C(=O)N[C@@H](CCC(N)=O)C(=O)N[C@@H](CCCCN)C(=O)N[C@@H](Cc3c[nH]c4ccccc34)C(=O)N[C@@H](CCSC)C(=O)N[C@@H](Cc3c[nH]c4ccccc34)C(=O)N[C@@H]([C@@H](C)O)C(=O)N[C@H]3CSSC[C@H](NC(=O)[C@H](C(C)C)NC1=O)C(=O)N[C@@H](CCCNC(=N)N)C(=O)N[C@@H](CC(C)C)C(=O)N[C@@H](Cc1c[nH]c4ccccc14)C(=O)N[C@H](C(=O)N[C@@H](CCCCN)C(=O)N[C@@H](CCCCN)C(=O)N[C@@H](CCCCN)C(=O)N[C@@H](CC(C)C)C(=O)N[C@@H](Cc1c[nH]c4ccccc14)C(=O)Nc1ccccc1)CSSC[C@H](NC(=O)[C@H](CCCCN)NC(=O)[C@H](CCCNC(=N)N)NC(=O)[C@H](CCC(=O)O)NC(=O)[C@H](CO)NC(=O)[C@H](CC(=O)O)NC3=O)C(=O)N2
[1]
  Retention_time: 14.13 min
[5]
  Retention_time: 2.57 min
[6]
  IC50: 0.8 nM
[2]
  Ratio IC50: 4
